Bioassay records deposited in PubChem by several laboratories.
PfM18AAP inh – PfM18AAP inhibitors, malaria aminopeptidase, primary screen, biochemical, QFRET, recombinant enzyme; M18 aspartyl aminopeptidase (Plasmodium falciparum 3D7); H-Glu-NHMec fluorogenic cleavage; inhibition, % at 7.35 µM; 290,000 tested, 1.2% active;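 active = inhibition above the campaign mean inhibition over all tested compounds plus 3 SD, cut at about 28% in these data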;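 note: 0% = plate median of test compound wells and 100% = 2 mM ZnCl2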
FAS TE block – FAS thioesterase domain inhibitors, primary screen, biochemical, fluorescence intensity, uHTS. Fatty acid synthase (Homo sapiens), P49327. recombinant FAS-TE, OMFH fluorogenic substrate, fluorescence endpoint. 360,000 tested, 0.67% active. inhibition, % at 15 µM. AID 602261, 2012;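 active = compounds whose normalised, plate-corrected inhibition of enzyme fluorescence in the single-dose primary screen is 50% or more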;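 note: 0% = DMSO with enzyme and 100% = substrate without enzyme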
HDAC3 inh – HDAC3 deacetylase inhibitors, primary screen, biochemical, fluorescence, cell-free homogeneous. Histone deacetylase 3 (Homo sapiens), O15379. recombinant HDAC3, fluorogenic peptide/trypsin coupled. inhibition, % at 8.3 µM. 320,000 tested, 0.15% active; in the data active = inhibition above about 26%, passing the limit was not always enough; inconclusive = no clear call, values can overlap the other calls
Target sequence (O15379 whole entry, looked up): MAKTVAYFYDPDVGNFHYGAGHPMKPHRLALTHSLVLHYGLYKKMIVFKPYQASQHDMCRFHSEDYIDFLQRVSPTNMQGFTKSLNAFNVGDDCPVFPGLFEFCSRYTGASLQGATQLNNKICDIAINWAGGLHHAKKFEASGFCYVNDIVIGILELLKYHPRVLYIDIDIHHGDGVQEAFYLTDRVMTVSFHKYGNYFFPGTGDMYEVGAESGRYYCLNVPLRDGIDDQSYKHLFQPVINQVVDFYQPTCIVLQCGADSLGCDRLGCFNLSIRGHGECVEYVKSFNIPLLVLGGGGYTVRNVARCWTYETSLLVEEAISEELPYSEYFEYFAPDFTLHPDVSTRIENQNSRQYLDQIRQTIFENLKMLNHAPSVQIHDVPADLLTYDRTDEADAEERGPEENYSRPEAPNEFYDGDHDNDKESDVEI
Rtt109 HAT inh – inhibitors of C. albicans Rtt109/Vps75 HAT, primary screen, biochemical, ThioGlo CoA-SH fluorescence, plate reader | 330,000 tested, 0.16% active | Histone acetyltransferase RTT109 (Candida albicans (strain SC5314 / ATCC MYA-2876)), … | inhibition, % at 34.9 µM | purified Rtt109/Vps75, 4 h;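 active = inhibition of at least 50% in every replicate; inconclusive = best replicate reaches 50% inhibition but some replicates fall short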
UCH37 DUB inh – inhibitors of human UCH37 deubiquitinase, primary screen, biochemical, Ub-AMC cleavage, fluorescence; purified proteasome/UCH37; inhibition, % (concentration not given with the values); Ubiquitin carboxyl-terminal hydrolase isozyme L5 (Homo sapiens), Q9Y5K5; AID 588478, 2011; 330,000 tested, 0.33% active;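 active = mean inhibition over replicate wells above about 20%, limit read from the data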;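 note: 0% = compound-free wells with enzyme and 100% = wells lacking proteasome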
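Material: Human UCH37 enzyme supplied as purified proteasome complex | Schedule: 30 min compound-proteasome preincubation then 25 min substrate reaction, room temperature | Detection: AMC fluorescence from Ub-AMC cleavage, excitation 355 nm, emission 460 nm | Benchmarks: Wells without proteasome as full block, compound-free enzyme plus substrate as uninhibited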
ALR H2O2 inh – inhibitors of human ALR sulfhydryl oxidase, primary screen, biochemical, H2O2 detection, HRP-luminol luminescence, single point; FAD-linked sulfhydryl oxidase ALR (Homo sapiens), P55789; purified ALR, DTT oxidation; inhibition, % (concentration not given with the values); 290,000 tested, 3.8% active;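 active = mean replicate inhibition above about 79%, with every replicate also reaching it, limit read from the data; inconclusive = only one of the two criteria met; inactive = mean below limit and not every replicate reaching it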
Target sequence (P55789 whole entry, looked up): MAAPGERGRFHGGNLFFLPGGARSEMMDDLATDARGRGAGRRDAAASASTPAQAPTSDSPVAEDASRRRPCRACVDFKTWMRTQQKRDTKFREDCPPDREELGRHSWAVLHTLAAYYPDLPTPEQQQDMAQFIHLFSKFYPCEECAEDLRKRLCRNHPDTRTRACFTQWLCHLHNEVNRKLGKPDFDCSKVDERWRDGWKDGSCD
* hit, by the source's call; ? = inconclusive; . = no result given. The list is not random: actives were taken first. Their share in the collection is about 4.6%.

SMILES	PfM18AAP inh	FAS TE block	HDAC3 inh	Rtt109 HAT inh	UCH37 DUB inh	ALR H2O2 inh
Cc1ccc(CN2CCN(N=Cc3ccc(C(=O)O)cc3)CC2)c(C)c1	.	.	.	.	2	.
Cc1occc1C(=O)N/N=C/C1=C(N2CCOCC2)C(=C\c2ccc(Cl)cc2)/CC1	5	1	-3	2	.	40
Cc1nc2sc(C(c3ccco3)N3CCN(c4ccccc4F)CC3)c(O)n2n1 (stereo unspecified)	-2	-4	0	-3	6	2
O=C(O)c1cccc(COc2ccc3c(c2)CCC3)c1	-2	-5	0	-1	2	91*
COc1cc(/C=N/NC(=O)c2cccc(NC(=O)c3ccccc3Cl)c2)ccc1O	4	-5	0	-6	.	88*
COc1ccccc1NC(=O)C(=O)NN=C(C)CC(=O)Nc1ccccc1C(F)(F)F	.	.	.	.	1	.
COc1cc(C=NNC(=S)Nc2cccc(C(=O)O)c2)cc(OC)c1OC	.	.	.	.	12	.
O=C(NCC(c1cccnc1)N1CCN(c2ccccc2)CC1)C1CCCCC1 (stereo unspecified)	-7	-7	-1	5	4	88*
Cc1cccc(C)c1OCC(=O)NN=Cc1ccc2c(c1)OCO2	.	.	.	.	0	.
COc1ccccc1OCCC(=O)OCC(=O)NCc1ccc(Cl)cc1	-1	4	-9	12	0	97*
CC(C)=NN/C(N)=N/C(=S)Nc1ccc(C)cc1	29*	-9	-3	-3	4	72
Fc1ccc(-c2nc3cnccn3c2NC2CCCC2)cc1	-9	1	-3	-134	-325	99*
O=C(CSc1nc2ccc(Cl)cc2[nH]1)Nc1ccc2[nH]c(=O)[nH]c2c1	.	-4	-7	12	2	98*
Nc1cc([N+](=O)[O-])ccc1Nc1ccccc1	12	6	10	17	7	99*
CCCCc1ccc(-c2csc(/C(C#N)=C\c3ccc(C)o3)n2)cc1	6	18	-4	-1	1	29
NC(=O)COC(=O)CSc1ccc2ccccc2c1	-6	-1	-3	-2	0	99*
COCCCN1C(=O)CSC1=NS(=O)(=O)c1ccccc1	.	.	.	.	1	.
Oc1ccc(-c2nccc(-c3cccs3)n2)cc1	0	4	?	15	1	89*
CCOC(=O)c1ccc(-c2ccc(C=NNC(=O)c3cncc(Br)c3)o2)cc1	.	.	.	.	-33	.
Clc1cccc(-c2ccc(C=Nn3cnnc3)o2)c1	.	.	.	.	5	.
O=C(CSc1nnc(-c2ccccn2)o1)Nc1ccccc1Cl	6	1	10	.	5	99*
Cc1cccc(NC(=O)CSCC(=O)Nc2ccccc2N2CCCC2)c1	23	3	2	13	.	99*
CN(C)c1ccc(CNC(=O)c2cc(S(=O)(=O)N3CCCC3)cn2C)cc1	10	-3	.	1	0	98*
COC(=O)c1cccc(N2C(=O)C(Cl)=C(N3CCOCC3)C2=O)c1	8	-8	1	115*	3	.
CCS(=O)(=O)N1CCN=C1SCc1ccc(F)cc1	0	-4	6	-5	4	89*
SMILES	PfM18AAP inh	FAS TE block	HDAC3 inh	Rtt109 HAT inh	UCH37 DUB inh	ALR H2O2 inh
CCOc1ccc(CSC(=N)N)cc1[N+](=O)[O-]	-5	-22	0	27	4	98*
CC(=NNc1ccc(F)cc1)c1ccc(Cl)s1	.	.	.	.	-3	.
O=c1cc(C(F)(F)F)nc(SCc2cccc3ccccc23)[nH]1	1	7	6	5	5	19
Cc1ccc(NC(=O)CCC(=O)NN=Cc2coc3ccccc3c2=O)cc1	.	.	.	.	-4	.
CO[C@H]1C=CO[C@@]2(C)Oc3c(C)c(O)c4c(O)c(c5c(nc6cc(C)ccn65)c4c3C2=O)NC(=O)C(C)=CC=C[C@H](C)[C@H](O)[C@@H](C)[C@@H](O)[C@@H](C)[C@H](OC(C)=O)[C@@H]1C	48*	.	.	.	7	.
Cc1ccc[n+](/C(=C\C(=C=[N-])C#N)C(=O)c2ccc(Cl)cc2)c1	-1	-4	2	9	21*	-11
O=C(NC(=S)NCCC1=CCCCC1)c1ccc(Br)o1	-1	20	-5	-7	1	4
C=CCNc1nc(C(=O)OCC(=O)Nc2ccc(S(N)(=O)=O)cc2)cs1	.	-4	5	2	4	98*
Cc1cc(C(=O)C(=O)N(C)C)c(C)n1-c1ccc(Cl)c(Cl)c1	1	-5	1	-3	4	-1
Cn1c(N)c(-c2nc3cccnc3n2C)sc1=S	4	-4	-3	-1	-31	92*
COc1ccc(CN=Cc2c(O)[nH]c3ccccc23)cc1	5	-2	7	24	8	99*
S=c1[nH]nc(COc2ccccc2)n1N=Cc1ccccc1Br	.	.	.	.	0	.
Cc1ccc(CNC(=O)Nc2ccc(F)cc2)n1C	31*	-3	-2	-1	-5	-7
CCCc1cc(=O)[nH]c(Nc2ccc(Cl)cc2)n1	4	4	-2	-5	1	-6
O=[N+]([O-])c1ccc(NN=Cc2cn(Cc3ccc(F)cc3)c3ccccc23)nc1	.	.	.	.	9	.
c1ccc2c(-c3csc(-c4ccncc4)n3)c[nH]c2c1	-9	8	-4	-8	-6	99*
Cc1ccc(CNC(=O)CS(=O)Cc2nc(-c3ccccc3Cl)oc2C)cc1 (stereo unspecified)	2	-2	5	-3	4	95*
CC(=O)Nc1ccc(SCc2c(C)noc2C)cc1	-4	-4	6	16	3	99*
O=C(O)c1[nH]c2ccccc2c1NS(=O)(=O)Cc1ccccc1	-3	-9	-58	8	-22	99*
O=C1C(Cl)=C(N2CCOCC2)C(=O)N1c1ccccc1Cl	25	-16	1	162*	5	27
COc1cc(C=NN=C2CC3CCC2(C)C3(C)C)ccc1O (stereo unspecified)	.	.	.	.	4	.
COc1ccc(OCC(=O)NN=Cc2ccncc2)cc1	.	.	.	.	3	.
Cc1cc[n+](-c2[nH]c(=O)sc2C=NNC([S-])=Nc2ccccc2)cc1C	.	.	.	.	19	.
COc1ccc2c(c1OC)C(=O)N1N=C(c3ccccc3)CC21 (stereo unspecified)	0	-4	2	-8	3	1
